Only some compounds are listed: those with a hit (about 3% of all), similar ones and a draw of the others.
DSG3 Ab inh = blocks pemphigus antibody binding to human desmoglein-3 | P32926 | DSG3-coupled beads, scFv-anti-DSG3-GFP binding, flow cytometry; hits give low values | binding (percent of control), % at 10 µM | actives 0.48% (n = 310,000) | AID 588358;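 active = binding more than 3 SD below its plate's average and above zero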;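 note: hits lower antibody fragment binding to DSG3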
Exocytosis inh = blocks lytic granule exocytosis | inhibition, % at 10 µM | actives 0.66% (n = 360,000) | TALL-104 LAMP-1 surface exposure, flow cytometry; cells stimulated with thapsigargin and PMA;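 active = inhibition above about 55%, limit read from the data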
Myeloid diff 2 = promotes myeloid progenitor differentiation; calls only at 10 µM; ER-HoxA9 myeloid progenitors, lysozyme-GFP differentiation, flow cytometry; AID 624256; actives 1% (n = 360,000);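 active = normalized GFP-positive differentiation at or above the plate's own cutoff, the solvent-only control mean plus 3 SD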;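 note: cells exposed to compound for four days before flow analysis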
Cardio protect = modulators protecting cardiomyocytes from myocardial damage. H9c2 cardiomyocytes, H2O2 injury protection, ATPLite, 2 h. protection from H2O2 cell death, % at 20 µM. actives 0.63% (n = 360,000). AID 588492;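 active = compounds giving at least 50% protection of heart cells from peroxide-induced death in the single-dose screen, raw or plate-pattern-corrected value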;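 note: 0% = DMSO wells with peroxide and 100% = DMSO wells without peroxide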
HNF4A DNA FP = change in binding of human HNF4 alpha to DNA. activity change, % at 10 µM. HNF4a-FITC DNA binding, fluorescence polarization, 1 h. P41235. actives 0.3% (n = 360,000); in the data active = activity change above about 30%, passing the limit was not always enough
SENP1 FRET inh = SENP1 (human) catalytic domain inhibition | Q9P0U3 | recombinant SENP1 catalytic domain, CyPet-SUMO1-YPet FRET cleavage | inhibition, % at 10 µM | actives 0.21% (n = 360,000);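 active = inhibition at least 30% at 10 µM, raw YFP signal under a set limit, fluorescence ratio 0.5 to 1.5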;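 note: 0% = enzyme with DMSO and 100% = no enzyme wells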
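Assay system: hSENP1 catalytic domain, recombinant. Amount: SENP1 enzyme, 20 pM final. Schedule: 50 min reaction, RT, dark. Technique: FRET, CFP and YFP emission. Control set: no-enzyme wells low, DMSO-plus-enzyme wells high control.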
Exocytosis CP01 = lytic granule exocytosis inhibition | TALL-104 cells, LAMP-1 externalization, flow cytometry; stimulated with PMA plus thapsigargin | shares compounds with Exocytosis inh | actives 11% (n = 1,500) | AID 651954 | inhibition, % at 10 µM; in the data active = inhibition above about 60%;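 note: 0% = stimulated vehicle wells and 100% = unstimulated wells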
HNF4a DNA conf = change in binding of human HNF4 alpha to DNA, retest; actives 99% (n = 210); HNF4A-FITC DNA binding, fluorescence polarization, 1 h; AID 1224897; shares compounds with HNF4A DNA FP; activity change, % at 12.5 µM; call rule not given here
Numbers without * were called inactive.

Results for CCN(CC)P(=O)(c1n(CC)cc[n+]1CC)N(CC)CC ?
DSG3 Ab inh: 111; Exocytosis inh: 0; Myeloid diff 2: inactive; Cardio protect: 5; HNF4A DNA FP: 12; SENP1 FRET inh: 1

How did O=C(O)Cn1cc(C(=O)c2ccccc2F)c2ccccc21 do in these assays?
DSG3 Ab inh: 112; Exocytosis inh: -10; Myeloid diff 2: inactive; Cardio protect: 6; HNF4A DNA FP: -2; SENP1 FRET inh: 1

Results for O=c1[nH]c(=S)[nH]c(O)c1N=Nc1ccc2c(c1)OCO2 ?
DSG3 Ab inh: 108; Exocytosis inh: -5; Myeloid diff 2: inactive; Cardio protect: -12; HNF4A DNA FP: 42*; SENP1 FRET inh: 19; HNF4a DNA conf: 46*

How did CN1C2CCC1CC(=NO)C2 do in these assays?
DSG3 Ab inh: 100; Exocytosis inh: 1; Myeloid diff 2: inactive; Cardio protect: 3; HNF4A DNA FP: 4; SENP1 FRET inh: 2

How did CCOC(=O)c1c(C)n(Cc2ccc(F)cc2)c2ccc(O)cc12 do in these assays?
DSG3 Ab inh: 96; Exocytosis inh: -5; Myeloid diff 2: inactive; Cardio protect: -8; HNF4A DNA FP: 0; SENP1 FRET inh: 1

Results for COc1cc2c(cc1O)C[C@H]1c3c(cc(O)c(OC)c3-2)CCN1C ?
DSG3 Ab inh: 109; Exocytosis inh: -1; Myeloid diff 2: inactive; Cardio protect: -8; HNF4A DNA FP: -6; SENP1 FRET inh: -2

Results for Clc1ccc(C(Cl)(Cl)Cl)c(Cl)c1 ?
DSG3 Ab inh: 102; Exocytosis inh: 0; Myeloid diff 2: inactive; Cardio protect: 1; HNF4A DNA FP: -3; SENP1 FRET inh: -3

Results for CCOc1ccccc1CN1C2CCC1CC(c1ccc(C)cc1)C2 (stereo not given) ?
DSG3 Ab inh: 92; Exocytosis inh: 67*; Myeloid diff 2: inactive; Cardio protect: -7; HNF4A DNA FP: 1; SENP1 FRET inh: -1; Exocytosis CP01: -13

How did C[C@]12CCC(=O)C=C1CC[C@@H]1[C@@H]2CC[C@@]2(C)[C@H]1CC[C@]2(C)O do in these assays?
DSG3 Ab inh: 98; Exocytosis inh: -11; Cardio protect: 4; HNF4A DNA FP: 2; SENP1 FRET inh: -3

Results for COc1ccc2c3c([nH]c2c1)C(C)NCC3 (stereo not given) ?
Exocytosis inh: 0; Myeloid diff 2: active; Cardio protect: -4; HNF4A DNA FP: 42*; SENP1 FRET inh: -20; HNF4a DNA conf: 55*

Results for CCCN1CCc2cc(O)cc3c2[C@H]1Cc1ccc(O)c(O)c1-3 ?
DSG3 Ab inh: 92; Exocytosis inh: 65*; Myeloid diff 2: inactive; Cardio protect: 5; HNF4A DNA FP: -1; SENP1 FRET inh: -14; Exocytosis CP01: -13

What do the screens show for `COc1ccc2ccc(O)c(CN3CC=C(c4ccccc4)CC3)c2c1`?
DSG3 Ab inh: 101; Exocytosis inh: 92*; Myeloid diff 2: inactive; Cardio protect: -2; HNF4A DNA FP: 0; SENP1 FRET inh: 0; Exocytosis CP01: 17
